eIF4E 4G PPI: inhibitors of eIF4E and eIF4G interaction in translation initiation; TR-FRET eIF4E-eIF4GI(517-606) binding, 2 h; inhibition, % at 21.7 µM; actives 0.37% (n = 220,000); AID 782;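 further: 0% = full FRET control wells and 100% = background wells lacking eIF4GI fragment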
Diaph act CS: diaphorase activation or chemical reduction counter-screen. Diaphorase/resazurin coupled assay, resorufin fluorescence, 16 min; stronger effect = higher value; 1 = vehicle wells, 0 = NADH-free wells. activation factor at 20 µM. actives 0.005% (n = 190,000);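 active means diaphorase activity raised at least twofold by the compound at 20 µM; inactive means activation factor below 2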
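test system = bacterial diaphorase enzyme (C. kluyveri) | quantity = enzyme 0.07 U/mL final | reagent = NADH substrate 0.114 mM plus resazurin dye 0.1 mM, final | incubation = 16 min enzyme reaction, ambient temperature | buffer or medium = HEPES pH 7.4 buffer with MgCl2 and Tween 20 | signal = fluorescence of resorufin, 544 nm excitation, 590 nm emission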
14-3-3 Bad PPI: disrupts binding of bovine 14-3-3 zeta to phospho-Bad peptide; TR-FRET 14-3-3zeta/Dy647-pBad peptide displacement, 1 h; inhibition, % at 21.7 µM; P63103; AID 781; actives 0.71% (n = 220,000);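 active means inhibition above about 70%, limit read from the data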;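 further: 0% = full 14-3-3 plus peptide FRET controls and 100% = background without 14-3-3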
NCF1 inh: p47phox (human) inhibition; P14598; p47phox/p22phox peptide binding, fluorescence polarization, 2 h; inhibition, % at 24.7 µM; actives 0.53% (n = 220,000); AID 1274;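 further: 0% = p47phox with labelled peptide and 100% = labelled peptide alone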
Hck-Nef inh: human Hck-Nef kinase inhibition; AID 463187; actives 0.68% (n = 220,000); Recombinant Hck-YEEI plus Nef, Z-Lyte FRET kinase assay; P08631; inhibition, % at 20 µM;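 active means Hck-Nef kinase inhibition above about 50%, limit read from the data; inactive means inhibition below that limit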;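 further: 0% = DMSO with Hck plus Nef and 100% = Hck alone without Nef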
Hck Nef conf: confirmation of Hck-Nef kinase inhibitors; shares compounds with Hck-Nef inh; Recombinant Hck-YEEI:Nef, Z-Lyte FRET kinase assay; calls only at 10 µM; actives 28% (n = 1,300);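 active means average inhibition of at least 50%, with Z-scores no higher than 3 in both the phospho-tyrosine peptide and fluorescence counterscreens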
* hit, by the source's call; i = inactive; · = not tested or not shown; + = active, no number. Rows were chosen to be rich in hits. Some 2% of all compounds tested hit in one or more screens of this group.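 How the source made its calls, unless noted: active means inhibition above about 30% (limit read from the data); inactive means the rest.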

SMILES	eIF4E 4G PPI	Diaph act CS	14-3-3 Bad PPI	NCF1 inh	Hck-Nef inh	Hck Nef conf
COCCn1c(N)c(C(=S)NC(=O)c2cccs2)c(=O)[nH]c1=O	-4.3	·	6.7	-17.8	-15.2	·
COc1ccc(-c2cnnc(N/N=C/c3ccc(-c4ccc([N+](=O)[O-])cc4)o3)n2)cc1	30.7*	1.6	93.9*	59.6*	84.1*	+
CN1CCC(NC(=O)NC2CCCCC2)CC1	-2.7	·	-5.7	-0.3	16.9	·
Oc1[nH]c2ccccc2c1C=Nc1ccc2c(c1)OCO2	3.9	0.8	-6.2	-4.2	51.9*	i
O=C(c1cc2cc([N+](=O)[O-])ccc2s1)N1CCCCC1	6.5	0.9	-13.3	-3.8	21.0	·
O=[N+]([O-])c1ccc(/C=N/n2c(-c3cccnc3)n[nH]c2=S)cc1	1.2	0.7	9.9	8.2	0.5	·
O=C(Nc1ccc(S(=O)(=O)Nc2nccs2)cc1)c1cc(-c2ccccn2)nc2ccccc12	-3.1	0.9	-11.7	-38.4	51.3*	i
CCOC(=O)c1[nH]c(CO)c(C(=O)OCC)c1C	2.1	·	-2.3	-4.8	4.4	·
CC(=O)N=c1c(C#N)cc2c(=O)n3cccc(C)c3nc2n1Cc1ccco1	8.2	·	-1.7	-8.6	165.4*	i
COc1ccc(Nc2nc(N)nc(CSC(=S)N3CCCCC3C)n2)cc1 (configuration not stated)	2.0	·	-8.3	-1.5	16.3	·
